System: HEK-293T
Test: Multiplex assay against HEK293T;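 for Population Tubulin-Different-Phenotype (%): share of the cells with healthy nuclei that show this phenotype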
Assay type: toxicity, cell-based
Details: human
Outline: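 Live cells carried four stains from seeding: Hoechst33342, BioTracker Green Microtubule Cytoskeleton Dye, MitoTracker Red and Annexin V Alexa Fluor 680. They were imaged on a CQ1 microscope at 37°C and 5% CO2 after compound addition. Using CellPathfinder machine-learning gating, cells were split into Hoechst high-intensity objects or normal cells, normal cells into healthy, pyknosed or fragmented nuclei, and pyknosed cells into mitotic or apoptotic; tubulin, mitochondrial-mass and membrane-permeability phenotypes are per cents of healthy-nucleus cells.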

[1] = 12 h, 1 µM, compound concentration 1 uM, replicate 1
[2] = 12 h, 1 µM, compound concentration 1 uM, replicate 2
[3] = 12 h, 10 µM, compound concentration 10 uM, replicate 1
[4] = 12 h, 10 µM, compound concentration 10 uM, replicate 2
[5] = 24 h, 1 µM, compound concentration 1 uM, replicate 1
[6] = 24 h, 1 µM, compound concentration 1 uM, replicate 2
[7] = 24 h, 10 µM, compound concentration 10 uM, replicate 1
[8] = 24 h, 10 µM, compound concentration 10 uM, replicate 2
[9] = 48 h, 1 µM, compound concentration 1 uM, replicate 1
[10] = 48 h, 1 µM, compound concentration 1 uM, replicate 2
[11] = 48 h, 10 µM, compound concentration 10 uM, replicate 1
[12] = 48 h, 10 µM, compound concentration 10 uM, replicate 2

CCCn1c(=O)c2[nH]c(C34CC5CC(CC3C5)C4)nc2n(CCC)c1=O [ROLOFYLLINE] was tested, and the “Population Apoptotic (%)” value [1] was 63%, the “Population Fragmented Nuclei (%)” value [1] was 14% and the “Population Healthy Nuclei (%)” value [1] was 30%. For the same molecule, the “Population Hoechst High Intensity Objects (%)” value [1] was 15%, the “Population Membrane Permeable-Phenotype (%)” value [1] was 3% and the “Population Mitochondria Different-Phenotype (%)” value [1] was 84%. For the same molecule, the “Population Mitotic Cells (%)” value [1] was 36%, the “Population Normal (%)” value [1] was 84% and the “Population Pyknosed Nuclei (%)” value [1] was 55%. For the same molecule, the “Population Tubulin-Different-Phenotype (%)” value [1] was 70%, the “Total Cell Count” value [1] was 200 and the “Population Apoptotic (%)” value [2] was 12%. For the same molecule, the “Population Fragmented Nuclei (%)” value [2] was 6%, the “Population Healthy Nuclei (%)” value [2] was 43% and the “Population Hoechst High Intensity Objects (%)” value [2] was 4%. The “Population Membrane Permeable-Phenotype (%)” value [2] was 10%, the “Population Mitochondria Different-Phenotype (%)” value [2] was 18% and the “Population Mitotic Cells (%)” value [2] was 87%. For the same molecule, the “Population Normal (%)” value [2] was 95%, the “Population Pyknosed Nuclei (%)” value [2] was 50% and the “Population Tubulin-Different-Phenotype (%)” value [2] was 15%. For the same molecule, the “Total Cell Count” value [2] was 185, the “Population Apoptotic (%)” value [3] was 78% and the “Population Fragmented Nuclei (%)” value [3] was 12%. The “Population Healthy Nuclei (%)” value [3] was 28%, the “Population Hoechst High Intensity Objects (%)” value [3] was 15% and the “Population Membrane Permeable-Phenotype (%)” value [3] was 1%. For the same molecule, the “Population Mitochondria Different-Phenotype (%)” value [3] was 96%, the “Population Mitotic Cells (%)” value [3] was 21% and the “Population Normal (%)” value [3] was 84%. The “Population Pyknosed Nuclei (%)” value [3] was 59%, the “Population Tubulin-Different-Phenotype (%)” value [3] was 80% and the “Total Cell Count” value [3] was 256. For the same molecule, the “Population Apoptotic (%)” value [4] was 41%, the “Population Fragmented Nuclei (%)” value [4] was 5% and the “Population Healthy Nuclei (%)” value [4] was 24%. The “Population Hoechst High Intensity Objects (%)” value [4] was 9%, the “Population Membrane Permeable-Phenotype (%)” value [4] was 12% and the “Population Mitochondria Different-Phenotype (%)” value [4] was 84%. For the same molecule, the “Population Mitotic Cells (%)” value [4] was 58%, the “Population Normal (%)” value [4] was 90% and the “Population Pyknosed Nuclei (%)” value [4] was 69%. For the same molecule, the “Population Tubulin-Different-Phenotype (%)” value [4] was 87%, the “Total Cell Count” value [4] was 143 and the “Population Apoptotic (%)” value [5] was 50%. For the same molecule, the “Population Fragmented Nuclei (%)” value [5] was 14%, the “Population Healthy Nuclei (%)” value [5] was 32% and the “Population Hoechst High Intensity Objects (%)” value [5] was 22%. The “Population Membrane Permeable-Phenotype (%)” value [5] was 1%, the “Population Mitochondria Different-Phenotype (%)” value [5] was 77% and the “Population Mitotic Cells (%)” value [5] was 49%. For the same molecule, the “Population Normal (%)” value [5] was 77%, the “Population Pyknosed Nuclei (%)” value [5] was 53% and the “Population Tubulin-Different-Phenotype (%)” value [5] was 83%. For the same molecule, the “Total Cell Count” value [5] was 212, the “Population Apoptotic (%)” value [6] was 15% and the “Population Fragmented Nuclei (%)” value [6] was 4%. The “Population Healthy Nuclei (%)” value [6] was 59%, the “Population Hoechst High Intensity Objects (%)” value [6] was 3% and the “Population Membrane Permeable-Phenotype (%)” value [6] was 11%. The “Population Mitochondria Different-Phenotype (%)” value [6] was 17%, the “Population Mitotic Cells (%)” value [6] was 85% and the “Population Normal (%)” value [6] was 96%. For the same molecule, the “Population Pyknosed Nuclei (%)” value [6] was 36%, the “Population Tubulin-Different-Phenotype (%)” value [6] was 38% and the “Total Cell Count” value [6] was 228. The “Population Apoptotic (%)” value [7] was 77%, the “Population Fragmented Nuclei (%)” value [7] was 13% and the “Population Healthy Nuclei (%)” value [7] was 31%. The “Population Hoechst High Intensity Objects (%)” value [7] was 14%, the “Population Membrane Permeable-Phenotype (%)” value [7] was 2% and the “Population Mitochondria Different-Phenotype (%)” value [7] was 97%. The “Population Mitotic Cells (%)” value [7] was 22%, the “Population Normal (%)” value [7] was 85% and the “Population Pyknosed Nuclei (%)” value [7] was 54%. The “Population Tubulin-Different-Phenotype (%)” value [7] was 71%, the “Total Cell Count” value [7] was 255 and the “Population Apoptotic (%)” value [8] was 40%. The “Population Fragmented Nuclei (%)” value [8] was 7%, the “Population Healthy Nuclei (%)” value [8] was 38% and the “Population Hoechst High Intensity Objects (%)” value [8] was 7%. The “Population Membrane Permeable-Phenotype (%)” value [8] was 22%, the “Population Mitochondria Different-Phenotype (%)” value [8] was 75% and the “Population Mitotic Cells (%)” value [8] was 60%. For the same molecule, the “Population Normal (%)” value [8] was 92%, the “Population Pyknosed Nuclei (%)” value [8] was 53% and the “Population Tubulin-Different-Phenotype (%)” value [8] was 87%. The “Total Cell Count” value [8] was 150, the “Population Apoptotic (%)” value [9] was 50% and the “Population Fragmented Nuclei (%)” value [9] was 20%. The “Population Healthy Nuclei (%)” value [9] was 27%, the “Population Hoechst High Intensity Objects (%)” value [9] was 23% and the “Population Membrane Permeable-Phenotype (%)” value [9] was 4%. The “Population Mitochondria Different-Phenotype (%)” value [9] was 61%, the “Population Mitotic Cells (%)” value [9] was 49% and the “Population Normal (%)” value [9] was 76%. For the same molecule, the “Population Pyknosed Nuclei (%)” value [9] was 52%, the “Population Tubulin-Different-Phenotype (%)” value [9] was 70% and the “Total Cell Count” value [9] was 227. The “Population Apoptotic (%)” value [10] was 8%, the “Population Fragmented Nuclei (%)” value [10] was 6% and the “Population Healthy Nuclei (%)” value [10] was 78%. For the same molecule, the “Population Hoechst High Intensity Objects (%)” value [10] was 4%, the “Population Membrane Permeable-Phenotype (%)” value [10] was 14% and the “Population Mitochondria Different-Phenotype (%)” value [10] was 7%. For the same molecule, the “Population Mitotic Cells (%)” value [10] was 91%, the “Population Normal (%)” value [10] was 95% and the “Population Pyknosed Nuclei (%)” value [10] was 15%. The “Population Tubulin-Different-Phenotype (%)” value [10] was 30%, the “Total Cell Count” value [10] was 417 and the “Population Apoptotic (%)” value [11] was 64%. For the same molecule, the “Population Fragmented Nuclei (%)” value [11] was 18%, the “Population Healthy Nuclei (%)” value [11] was 31% and the “Population Hoechst High Intensity Objects (%)” value [11] was 12%. The “Population Membrane Permeable-Phenotype (%)” value [11] was 4%, the “Population Mitochondria Different-Phenotype (%)” value [11] was 98% and the “Population Mitotic Cells (%)” value [11] was 35%. The “Population Normal (%)” value [11] was 87%, the “Population Pyknosed Nuclei (%)” value [11] was 50% and the “Population Tubulin-Different-Phenotype (%)” value [11] was 87%. The “Total Cell Count” value [11] was 257, the “Population Apoptotic (%)” value [12] was 67% and the “Population Fragmented Nuclei (%)” value [12] was 11%. The “Population Healthy Nuclei (%)” value [12] was 55%, the “Population Hoechst High Intensity Objects (%)” value [12] was 7% and the “Population Membrane Permeable-Phenotype (%)” value [12] was 16%. The “Population Mitochondria Different-Phenotype (%)” value [12] was 62%, the “Population Mitotic Cells (%)” value [12] was 32% and the “Population Normal (%)” value [12] was 92%. The “Population Pyknosed Nuclei (%)” value [12] was 32%, the “Population Tubulin-Different-Phenotype (%)” value [12] was 86% and the “Total Cell Count” value [12] was 185.

Reference: ChEMBL document CHEMBL4689842, “EUbOPEN Chemogenomics Library wave 1” (2021)
